ChEMBL document CHEMBL1150328, “Acetic acid aldose reductase inhibitors bearing a five-membered heterocyclic core with potent topical activity in a visual impairment rat model” (J Med Chem, 2008)
The source made the active and inactive calls. No cut-off for these calls is given here.

Assays:
[1] = (§1) Inhibition of ALR2 in Sprague-Dawley rat lens by spectrophotometry; assay type: tissue-based, Lens of camera-type eye
Outline: (§2)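 Rat lens extract, ammonium sulfate fractionated and dialyzed. 30 °C, 0.1 M sodium phosphate pH 6.2 with 0.25 mL 10 mM D,L-glyceraldehyde and 0.25 mL 0.104 mM NADPH in 1 mL total. Preincubated 10 min without substrate, then read 5 min at 340 nm against a substrate-free blank. Screened at 10^-4 M, then 10^-5 to 10^-8 M. IC50 by linear regression of log-dose curve, ≥4 concentrations.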

[2] = Inhibition of ALR1 in Sprague-Dawley rat kidney by spectrophotometry; assay type: tissue-based
Outline: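 Rat kidney enzyme from 3 vol 10 mM sodium phosphate pH 7.2 homogenate (0.25 M sucrose, EDTA, β-mercaptoethanol), 40-75% ammonium sulfate cut, dialyzed. 37 °C, 0.25 mL 20 mM sodium D-glucuronate, 0.25 mL 0.12 mM NADPH, 0.1 M phosphate pH 7.2, 1 mL total. NADPH oxidation followed at 340 nm against a substrate-free blank.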

Rattus norvegicus [3] = assay: Prevention of cataract development in severely galactosemic Sprague-Dawley Albino rat administered four timely daily as 3% eye-drop solution in precorneal region for 21 days; assay type: functional, organism-based
Outline: (§3)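 Sprague-Dawley rats, 45-55 g, on 50% D-galactose chow, 15 per group. Both eyes dosed four times daily with 3% eye-drops or vehicle, starting one day before the diet switch. Lenses examined by slit-lamp after 1% atropine dilation at baseline and days 6, 8, 10, 14, 21. Graded stages 0-4, animals per stage counted, Mann-Whitney U-test.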

Rattus norvegicus [4] = assay: Prevention of cataract development in severely galactosemic Sprague-Dawley Albino rat assessed as lens opacification administered four timely daily as 3% eye-drop solution in precorneal region for 21 days by slit-lamp microscopy; assay type: functional, organism-based; settings: Lens of camera-type eye; outline: as §3
Rattus norvegicus [5] = assay: Prevention of cataract development in severely galactosemic Sprague-Dawley Albino rat assessed as lens opacification administered four timely daily as 3% eye-drop solution in precorneal region for 11 days by slit-lamp microscopy; assay type: functional, organism-based; settings: Lens of camera-type eye
Rattus norvegicus [6] = assay: Prevention of cataract development in severely galactosemic Sprague-Dawley Albino rat assessed as lens opacification administered four timely daily as 3% eye-drop solution in precorneal region for 12 days by slit-lamp microscopy; assay type: functional, organism-based; settings: Lens of camera-type eye
Rattus norvegicus [7] = assay: Prevention of cataract development in severely galactosemic Sprague-Dawley Albino rat assessed as lens opacification administered four timely daily as 3% eye-drop solution in precorneal region for 13 days by slit-lamp microscopy; assay type: functional, organism-based; settings: Lens of camera-type eye
Rattus norvegicus [8] = assay: Prevention of cataract development in severely galactosemic Sprague-Dawley Albino rat assessed as lens opacification administered four timely daily as 3% eye-drop solution in precorneal region for 14 days by slit-lamp microscopy; assay type: functional, organism-based; settings: Lens of camera-type eye; outline: as §3
Rattus norvegicus [9] = assay: Prevention of cataract development in severely galactosemic Sprague-Dawley Albino rat assessed as lens opacification administered four timely daily as 3% eye-drop solution in precorneal region for 15 days by slit-lamp microscopy; assay type: functional, organism-based; settings: Lens of camera-type eye
Rattus norvegicus [10] = assay: Prevention of cataract development in severely galactosemic Sprague-Dawley Albino rat assessed as lens opacification administered four timely daily as 3% eye-drop solution in precorneal region for 16 days by slit-lamp microscopy; assay type: functional, organism-based; settings: Lens of camera-type eye
Rattus norvegicus [11] = assay: Prevention of cataract development in severely galactosemic Sprague-Dawley Albino rat assessed as lens opacification administered four timely daily as 3% eye-drop solution in precorneal region for 17 days by slit-lamp microscopy; assay type: functional, organism-based; settings: Lens of camera-type eye
Rattus norvegicus [12] = assay: Prevention of cataract development in severely galactosemic Sprague-Dawley Albino rat assessed as lens opacification administered four timely daily as 3% eye-drop solution in precorneal region for 18 days by slit-lamp microscopy; assay type: functional, organism-based; settings: Lens of camera-type eye
Rattus norvegicus [13] = assay: Prevention of cataract development in severely galactosemic Sprague-Dawley Albino rat assessed as lens opacification administered four timely daily as 3% eye-drop solution in precorneal region for 19 days by slit-lamp microscopy; assay type: functional, organism-based; settings: Lens of camera-type eye
Rattus norvegicus [14] = assay: Prevention of cataract development in severely galactosemic Sprague-Dawley Albino rat assessed as lens opacification administered four timely daily as 3% eye-drop solution in precorneal region for 20 days by slit-lamp microscopy; assay type: functional, organism-based; settings: Lens of camera-type eye
Rattus norvegicus [15] = species: Rattus norvegicus; assay: as §1; assay type: tissue-based; settings: Lens of camera-type eye; outline: as §2
Rattus norvegicus [16] = species: Rattus norvegicus; assay: Inhibition of ALR2 in Sprague-Dawley rat lens at >100 uM by spectrophotometry; assay type: tissue-based; settings: Lens of camera-type eye; outline: as §2

SMILES | IC50 [1] [µM] | IC50 [2] [µM] | further results
O=C(O)Cc1nc(-c2ccc(Cl)cc2)no1 | 3.95 | > 10 | –
COc1ccc(-c2nc(CC(=O)O)co2)cc1 | 54.8 | – | –
O=C(O)Cc1nc(-c2ccccc2)no1 | 3.33 | > 10 | –
O=C(O)Cc1nc(Cc2ccc(C(F)(F)F)cc2)no1 | 6.3 | > 10 | –
COc1ccc(-c2noc(CC(=O)O)n2)cc1 | 0.27 | > 10 | Activity (Rattus norvegicus [3]): Active; Activity (Rattus norvegicus [4]): Active; Activity (Rattus norvegicus [5]): Active; Activity (Rattus norvegicus [6]): Active; Activity (Rattus norvegicus [7]): Active; Activity (Rattus norvegicus [8]): Active; Activity (Rattus norvegicus [9]): Active; Activity (Rattus norvegicus [10]): Active; Activity (Rattus norvegicus [11]): Active; Activity (Rattus norvegicus [12]): Active
COc1ccc2c(C(=S)N(C)CC(=O)O)cccc2c1C(F)(F)F [TOLRESTAT] | 0.05 | > 10 | Activity (Rattus norvegicus [4]): Active; Activity (Rattus norvegicus [5]): Active; Activity (Rattus norvegicus [6]): Active; Activity (Rattus norvegicus [7]): Active; Activity (Rattus norvegicus [8]): Active; Activity (Rattus norvegicus [9]): Active; Activity (Rattus norvegicus [10]): Active; Activity (Rattus norvegicus [11]): Active; Activity (Rattus norvegicus [12]): Active; Activity (Rattus norvegicus [13]): Active; Activity (Rattus norvegicus [14]): Active
O=C(O)Cc1nc(-c2ccc(C(F)(F)F)cc2)no1 | 1.08 | > 10 | –
O=C(O)Cc1coc(-c2ccccc2)n1 | – | – | Activity (Rattus norvegicus [15]): inactive; Activity (Rattus norvegicus [16]): Active
O=C(O)Cc1nc(-c2ccc(F)cc2)no1 | 8.43 | > 10 | –
O=C(O)Cc1coc(-c2ccc(F)cc2)n1 | – | – | Activity (Rattus norvegicus [15]): inactive; Activity (Rattus norvegicus [16]): Active
Cc1ccc(-c2noc(CC(=O)O)n2)cc1 | 2.5 | > 10 | –
O=C(O)Cc1nc(Cc2cccc([N+](=O)[O-])c2)no1 | 0.3 | > 10 | –
O=C(O)Cc1nc(-c2cccc([N+](=O)[O-])c2)no1 | 0.71 | > 10 | –
COc1ccc(Cc2noc(CC(=O)O)n2)cc1 | 8.18 | > 10 | –
Cc1ccc(-c2nc(CC(=O)O)co2)cc1 | – | – | Activity (Rattus norvegicus [15]): inactive; Activity (Rattus norvegicus [16]): Active

More lines, main results first:

IC50 [1] [µM] | IC50 [2] [µM] | SMILES | further results
0.36 | > 10 | O=C(O)Cc1nc(Cc2ccc(Br)cc2F)no1 | –
1.66 | > 10 | O=C(O)Cc1nc(Cc2ccc(Br)cc2)no1 | –
21.7 | > 10 | O=C(O)Cc1nc(Cc2ccc(F)cc2)no1 | –
28.4 | > 10 | O=C(O)Cc1nc(Cc2ccccc2)no1 | –
2 | > 10 | O=C(O)Cc1nc(-c2ccc(Br)cc2F)no1 | –
0.69 | > 10 | O=C(O)Cc1nc(-c2ccc(Br)cc2)no1 | –
5.29 | > 10 | Cc1ccc(Cc2noc(CC(=O)O)n2)cc1 | –
5.11 | > 10 | O=C(O)Cc1nc(Cc2ccc(Cl)cc2)no1 | –
